Experimental data published in ChEMBL document CHEMBL1687719, “Absence of CD4+ T lymphocytes, CD8+ T lymphocytes, or B lymphocytes has different effects on the efficacy of posaconazole and benznidazole in treatment of experimental acute Trypanosoma cruzi infection” (2009).
Active and inactive are the calls of the source. The rule behind the calls is not given here.

Key:
[1] = system: Trypanosoma cruzi; assay: Antitrypanosomal activity against Trypanosoma cruzi Y infected in CD8+ T-lymphocyte knockout C57BL/6 mouse assessed as cure rate in mouse at 100 mg/kg/day, po administered once daily for 20 consecutive days measured 60 days post infection; type: functional
Summary of the method: (§1)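 Mice infected ip with 5,000 blood trypomastigotes (Y strain kept by serial passage in Swiss-Webster mice). Oral dosing started day 4 post-infection and ran 20 consecutive days, drug dissolved in water with gum arabic. Fresh tail blood was examined microscopically daily days 4–16, then every other day to day 60. Parasitemia-negative mice were bled at day 60 by orbital sinus, 0.5 ml into two tubes of LIT medium, 28°C for 30–60 days, then examined microscopically. Cure meant negative fresh blood plus negative hemoculture. Rates were compared by chi-square with Bonferroni.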

[2] = system: Trypanosoma cruzi; assay: Antitrypanosomal activity against Trypanosoma cruzi Y infected in CD4+ T-lymphocyte knockout C57BL/6 mouse assessed as reactivation of parasite in mouse at 100 mg/kg/day, po administered once daily for 20 consecutive days measured 60 days post infection; type: functional, organism-based
Summary of the method: (§2)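 Ip infection was 5,000 Y-strain blood trypomastigotes. Oral dosing at 100 mg/kg/day, once daily in gum arabic water, ran from 4 dpi for 20 days. Parasitemia was read by microscopy of fresh tail blood, daily from 4–16 dpi, then every other day to 60 dpi. Reactivation was scored as patent parasitemia returning after treatment ended.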

[3] = system: Trypanosoma cruzi; assay: Antitrypanosomal activity against Trypanosoma cruzi Y infected in CD8+ T-lymphocyte knockout C57BL/6 mouse assessed as occurrence of subpatent level of parasitemia at 100 mg/kg/day, po administered once daily for 20 consecutive days measured 60 days post infection; type: functional, organism-based; summary of the method: as §2
[4] = system: Trypanosoma cruzi; assay: Antitrypanosomal activity against Trypanosoma cruzi Y infected in CD4+ T-lymphocyte knockout C57BL/6 mouse assessed as cure rate in mouse at 100 mg/kg/day, po administered once daily for 20 consecutive days measured 60 days post infection; type: functional; summary of the method: as §1
[5] = system: Trypanosoma cruzi; assay: Antitrypanosomal activity against Trypanosoma cruzi Y infected in CD4+ T-lymphocyte knockout C57BL/6 mouse assessed as reactivation of parasite in mouse at 20 mg/kg/day, po administered twice daily for 20 consecutive days measured 60 days post infection; type: functional, organism-based
Summary of the method: (§3)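 Ip infection was 5,000 Y-strain blood trypomastigotes. From 4 dpi mice got 20 mg/kg/day orally in two daily doses (2% methylcellulose/0.5% Tween 80) for 20 days. Fresh tail blood was examined microscopically, daily from 4–16 dpi and every other day to 60 dpi. Reactivation was scored as return of patent parasitemia after treatment. Parasitemia curves were compared by Mann-Whitney.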

[6] = system: Trypanosoma cruzi; assay: Antitrypanosomal activity against Trypanosoma cruzi Y infected in CD4+ T-lymphocyte knockout C57BL/6 mouse assessed as reactivation of parasite in mouse at 100 mg/kg/day, po administered once daily for 20 consecutive days measured 11 days post infection; type: functional, organism-based; summary of the method: as §2
[7] = system: Trypanosoma cruzi; assay: Antitrypanosomal activity against Trypanosoma cruzi Y infected in CD4+ T-lymphocyte knockout C57BL/6 mouse assessed as mean survival time at 100 mg/kg/day, po administered once daily for 20 consecutive days measured 60 days post infection; type: functional
Summary of the method: (§4)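 Mice were infected ip with 5,000 blood trypomastigotes of the Y strain, kept by serial passage in Swiss-Webster mice. From 4 dpi they got 100 mg/kg/day orally once daily for 20 consecutive days, dissolved in water with gum arabic. Survival was followed to 60 dpi, with mean survival time and survival rate taken. Untreated and vehicle-treated infected mice served as controls. Rates compared by chi-square with Bonferroni.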

[8] = system: Trypanosoma cruzi; assay: Antitrypanosomal activity against Trypanosoma cruzi Y infected in CD4+ T-lymphocyte knockout C57BL/6 mouse assessed as occurrence of subpatent parasitemia level in mouse at 20 mg/kg/day, po administered twice daily for 20 consecutive days measured 4 to 24 days post infection; type: functional, organism-based; summary of the method: as §3
[9] = system: Trypanosoma cruzi; assay: Antitrypanosomal activity against Trypanosoma cruzi Y infected in CD4+ T-lymphocyte knockout C57BL/6 mouse assessed as increase in survival of mouse at 100 mg/kg/day, po administered once daily for 20 consecutive days measured 60 days post infection; type: functional; settings: 1440 h; summary of the method: as §4
[10] = system: Trypanosoma cruzi; assay: Antitrypanosomal activity against Trypanosoma cruzi Y infected in B-lymphocyte knockout C57BL/6 mouse assessed as number of mouse with reactivation of infection at 100 mg/kg/day, po administered once daily for 20 consecutive days measured 22 days post infection; type: functional, organism-based; summary of the method: as §2
[11] = system: Trypanosoma cruzi; assay: Antitrypanosomal activity against Trypanosoma cruzi Y infected in C57BL/6 mouse assessed as increase in survival of mouse at 100 mg/kg/day, po administered once daily for 20 consecutive days measured 60 days post infection; type: functional; settings: 1440 h; summary of the method: as §4
[12] = system: Trypanosoma cruzi; assay: Antitrypanosomal activity against Trypanosoma cruzi Y infected in B-lymphocyte knockout C57BL/6 mouse assessed as increase in survival of mouse at 100 mg/kg/day, po administered once daily for 20 consecutive days measured 60 days post infection; type: functional; settings: 1440 h; summary of the method: as §4
[13] = system: Trypanosoma cruzi; assay: Antitrypanosomal activity against Trypanosoma cruzi Y infected in CD4+ T-lymphocyte knockout C57BL/6 mouse assessed as occurrence of subpatent parasitemia level in mouse at 100 mg/kg/day, po administered once daily for 20 consecutive days measured 4 to 24 days post infection; type: functional, organism-based; summary of the method: as §2
[14] = system: Trypanosoma cruzi; assay: Antitrypanosomal activity against Trypanosoma cruzi Y infected in CD8+ T-lymphocyte knockout C57BL/6 mouse assessed as occurrence of low level of circulating parasites at 100 mg/kg/day, po administered once daily for 20 consecutive days measured 15 days after the end of treatment
[15] = system: Trypanosoma cruzi; assay: Antitrypanosomal activity against Trypanosoma cruzi Y infected in CD8+ T-lymphocyte knockout C57BL/6 mouse assessed as number of mouse with reactivated parasite at 100 mg/kg/day, po administered once daily for 20 consecutive days measured 60 days post infection; type: functional
Summary of the method: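 Mice infected ip with 5,000 Y-strain blood trypomastigotes. From day 4 they were given drug orally in water with gum arabic for 20 days. Reactivation was scored as reappearance of circulating parasites after treatment ended, seen by microscopy of fresh tail blood. Sampling was daily from day 4 to 16 and then every other day up to day 60.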

[16] = system: Trypanosoma cruzi; assay: Antitrypanosomal activity against Trypanosoma cruzi Y infected in C57BL/6 mouse assessed as mean survival time at 100 mg/kg/day, po administered once daily for 20 consecutive days measured 60 days post infection; type: functional; summary of the method: as §4
[17] = system: Trypanosoma cruzi; assay: Antitrypanosomal activity against Trypanosoma cruzi Y infected in CD8+ T-lymphocyte knockout C57BL/6 mouse assessed as occurrence of subpatent level of parasitemia at 20 mg/kg/day, po administered twice daily for 20 consecutive days measured 60 days post infection; type: functional, organism-based; summary of the method: as §3
[18] = system: Trypanosoma cruzi; assay: Antitrypanosomal activity against Trypanosoma cruzi Y infected in CD8+ T-lymphocyte knockout C57BL/6 mouse assessed as increase in survival of mouse at 100 mg/kg/day, po administered once daily for 20 consecutive days measured 60 days post infection; type: functional; settings: 1440 h; summary of the method: as §4
[19] = system: Trypanosoma cruzi; assay: Antitrypanosomal activity against Trypanosoma cruzi Y infected in C57BL/6 mouse assessed as cure rate in mouse at 100 mg/kg/day, po administered once daily for 20 consecutive days measured 60 days post infection; type: functional; summary of the method: as §1
[20] = system: Trypanosoma cruzi; assay: Antitrypanosomal activity against Trypanosoma cruzi Y infected in B-lymphocyte knockout C57BL/6 mouse assessed as mean survival time at 100 mg/kg/day, po administered once daily for 20 consecutive days measured 60 days post infection; type: functional; summary of the method: as §4
[21] = system: Trypanosoma cruzi; assay: Antitrypanosomal activity against Trypanosoma cruzi Y infected in CD8+ T-lymphocyte knockout C57BL/6 mouse assessed as mean survival time at 100 mg/kg/day, po administered once daily for 20 consecutive days measured 60 days post infection; type: functional; summary of the method: as §4
[22] = system: Trypanosoma cruzi; assay: Antitrypanosomal activity against Trypanosoma cruzi Y infected in B-lymphocyte knockout C57BL/6 mouse assessed as cure rate in mouse at 100 mg/kg/day, po administered once daily for 20 consecutive days measured 60 days post infection; type: functional; summary of the method: as §1

SMILES: O=C(Cn1ccnc1[N+](=O)[O-])NCc1ccccc1 [BENZNIDAZOLE]
- Activity [1]: 66%
- Activity [2]: inactive
- Activity [3]: Active
- Activity [4]: 0%
- Activity [5]: inactive
- Activity [6]: inactive
- MST [7]: 53.7 days
- Activity [8]: Active
- survival at 100 mg/kg/day [9]: 6%
- Activity [10]: inactive
- survival at 100 mg/kg/day [11]: 100%
- survival at 100 mg/kg/day [12]: 67%
- Activity [13]: Active
- Activity [14]: Active
- Activity [15]: 22%
- MST [16]: >60 days
- Activity [17]: Active
- survival at 100 mg/kg/day [18]: 86%
- Activity [19]: 86%
- MST [20]: 59.3 days
- MST [21]: 58.8 days
- Activity [22]: 22%
